The values below come from ChEMBL document CHEMBL4184268, “Design, synthesis, and biological evaluation of inhibitors of the NADPH oxidase, Nox4” (Bioorg Med Chem, 2018).

The nature of data set [1]: Effect on hypoxanthine/xanthine oxidase-induced superoxide radical scavenging activity up to 100 uM incubated for 1 min measured for 15 mins by cytochrome C assay. The format is functional. Put shortly: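 Superoxide from hypoxanthine (100 μM)/xanthine oxidase in PBS with catalase (200 U/mL), compound 1–100 μM, detected by cytochrome C (46 μM) reduction at 550 nm. After 1 min stabilization, read kinetically 1/min for 15 min. Linear slope gave % scavenging. SOD (575 U/mL) as positive control. Means ± SEM of 4 experiments, ANOVA/Dunnett.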

Data set [2] is described as follows: Cytotoxicity against HASMCs assessed as cell viability at 100 uM after 24 hrs by calcein/AM/ethidium homodimer-1 staining based fluorescence microscopic analysis relative to control. Conditions: human, HASMC cells; read-out: Activity. An outline of the steps: (§1)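 HASMs (before passage 10) grown to 80% confluence, then serum-reduced (0.1% FBS) for 24 h. Cells were pretreated with compound for 30 min, then given TGF-β (2 ng/ml) for 24 h. Stained with calcein/AM (2 μM) and ethidium homodimer-1 (4 μM) for 10 min at room temperature, read by fluorescence microscopy. Controls: untreated cells as negative, 70% ethanol for 30 min as positive.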

The subject of a further data set is HASMC. The data set is described as follows: Effect on TGFbeta-induced Nox4 mRNA expression in HASMCs at 1 to 100 uM pretreated for 30 mins followed by TGFbeta addition measured after 24 hrs by qPCR analysis. The format is functional, cell-based. The conditions noted are these: Homo sapiens. (In qPCR the cycle at which signal appears reflects the starting amount.)

In a further data set the target is T1, NADPH oxidase 4 (Homo sapiens, UniProt Q9NPH5).
T1 sequence (Q9NPH5 whole entry): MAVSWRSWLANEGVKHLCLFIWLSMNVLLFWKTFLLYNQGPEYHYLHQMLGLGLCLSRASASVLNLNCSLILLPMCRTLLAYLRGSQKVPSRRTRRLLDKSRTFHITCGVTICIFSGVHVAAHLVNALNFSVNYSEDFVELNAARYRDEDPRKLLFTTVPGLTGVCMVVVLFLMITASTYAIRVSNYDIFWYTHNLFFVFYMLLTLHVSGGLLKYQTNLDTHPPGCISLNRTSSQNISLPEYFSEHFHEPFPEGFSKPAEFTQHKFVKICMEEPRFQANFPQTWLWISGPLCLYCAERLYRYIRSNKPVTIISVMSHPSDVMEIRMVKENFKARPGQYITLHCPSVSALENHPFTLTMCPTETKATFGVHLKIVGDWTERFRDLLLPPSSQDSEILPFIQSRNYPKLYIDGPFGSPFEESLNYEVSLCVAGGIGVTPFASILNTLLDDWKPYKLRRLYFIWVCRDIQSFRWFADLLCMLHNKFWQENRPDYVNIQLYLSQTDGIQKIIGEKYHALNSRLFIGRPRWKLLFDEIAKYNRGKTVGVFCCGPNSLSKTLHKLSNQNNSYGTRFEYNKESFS
Nature of the data set: Inhibition of Nox4 in HASMCs assessed as reduction in TGFbeta-induced increase in smooth muscle alpha actin level pretreated for 30 mins followed by TGFbeta stimulation after 24 hrs by Western blot analysis. Put shortly:
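HASMs (<passage 10) at 80% confluence, serum-reduced (0.1% FBS) 24 h, pretreated 30 min with compound (1–100 μM), then TGF-β 2 ng/ml for 24 h. Lysates blotted for α-SMA normalized to β-tubulin, ECL detection. TGF-β alone set as 100%. IC50 by non-linear regression, means ± SEM from 3–4 independent experiments.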
A general note: A western blot detects proteins with antibodies after separation by electrophoresis.

Data set [3] can be described thus: Effect on hydrogen peroxide radical scavenging activity up to 100 uM measured after 5 mins by Amplex Red assay. The format is functional. An outline of the steps:
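Cell-free H2O2 consumption. Exogenous H2O2 incubated 5 min with compound (1–100 μM) in reaction buffer. Amplex Red/horseradish peroxidase then added for 30 min at room temperature in the dark. Resorufin read at ex 530/em 590 nm. DMSO solvent control. Means ± SEM of 3 independent experiments, one-way ANOVA with Dunnett's test.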

The nature of data set [4]: Cytotoxicity against HASMCs assessed as cell viability at 10 uM after 24 hrs by calcein/AM/ethidium homodimer-1 staining based fluorescence microscopic analysis relative to control. Conditions: human, HASMC cells; read-out: Activity. Put shortly:
as §1

By IC50 is commonly meant the concentration at which inhibition is half-maximal.

SMILES strings stand for the structures. Activity calls are given as the source filed them. The calls are words filed in the database; no cut-off is given here.

On to `COc1ccc(S(=O)(=O)N2CCCN(c3ccc(C(F)(F)F)cc3)C2=O)cc1`, for which the result (in data set [1]; in the data set on HASMC; in data set [3]) was inactive. In addition, the viability at 24 h, 100 µM in data set [2] is 92%. Besides, at NADPH oxidase 4, the half-maximal inhibitory concentration (IC50) is 27 µM.

With `O=C1N(c2ccc(C(F)(F)F)cc2)CCCN1S(=O)(=O)c1ccc(F)cc1`, the outcome (in data set [1]; in the data set with HASMC; in data set [3]) was inactive. In data set [2], the viability at 24 h, 100 µM was 100%. In addition, on NADPH oxidase 4, the IC50 is 3.7 µM.

As for `COc1ccc(S(=O)(=O)N2CCN(c3ccc(C(F)(F)F)cc3)C2=O)cc1`, the viability at 24 h, 10 µM in data set [4] was 97%. Also, the result (in data set [1]; in the data set with HASMC; in data set [3]) was inactive. Further, the concentration for half-maximal inhibition (IC50) at NADPH oxidase 4 was found to be 0.5 µM.
